Experimental data published in ChEMBL document CHEMBL3112393, “Structure-based design, synthesis and biological evaluation of diphenylmethylamine derivatives as novel Akt1 inhibitors” (Eur J Med Chem, 2014).
Calls of active or inactive are those of the source. The rule behind the calls is not given here.

What was measured:
[1] = target: T1, RAC-alpha serine/threonine-protein kinase (Homo sapiens, UniProt P31749); assay: Inhibition of Akt1 (unknown origin) using ATP/eNOS as substrate preincubated for 5 mins followed by substrate addition measured after 30 mins by fluorescence polarization assay
OVCAR-8 [2] = assay: Antiproliferative activity against human OVCAR8 cells after 72 hrs by MTT assay; format: functional, cell-based; conditions: OVCAR-8, 72 h
Summary of the method: (§1)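 MTT assay: cells seeded at 4000 per well, attached overnight, exposed to compound over 1.0–100.0 range for 72 h. MTT then added, 4 h more at 37 °C. Formazan dissolved in DMSO, absorbance at 570 nm. Triplicate wells in three independent experiments. IC50 from dose-effect analysis.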

HL-60 = assay: Antiproliferative activity against human HL60 cells after 72 hrs by MTT assay; format: functional, cell-based; conditions: HL-60, 72 h; summary of the method: as §1
HCT-116 = assay: Antiproliferative activity against human HCT116 cells after 72 hrs by MTT assay; format: functional, cell-based; conditions: HCT-116, 72 h; summary of the method: as §1
[3] = target: T1, RAC-alpha serine/threonine-protein kinase; assay: Inhibition of Akt1 (unknown origin) using ATP/eNOS as substrate at 10 uM preincubated for 5 mins followed by substrate addition measured after 30 mins by fluorescence polarization assay
Summary of the method: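 Competitive fluorescence polarization kinase assay. 4 ng Akt1 in 2.5× kinase buffer (62.5 mM Tris-HCl pH 7.5, 25 mM MgCl₂, 12.5 mM β-glycerophosphate, 0.25 mM Na₃VO₄, 5 mM DTT) preincubated with DMSO vehicle or compound for 5 min at room temperature. ATP/eNOS substrate cocktail then added. Reaction stopped with 50 mM EDTA (pH 8.0), activity read per kit instructions. Single-point inhibition measured at 10.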

Homo sapiens = organism: Homo sapiens; assay: Inhibition of Drak (unknown origin) at 0.8 ug/ml
[4] = target: T2, Inhibitor of nuclear factor kappa-B kinase subunit beta (Homo sapiens) (UniProt O14920); assay: Inhibition of IKKbeta (unknown origin) at 0.8 ug/ml
T2 sequence (whole entry): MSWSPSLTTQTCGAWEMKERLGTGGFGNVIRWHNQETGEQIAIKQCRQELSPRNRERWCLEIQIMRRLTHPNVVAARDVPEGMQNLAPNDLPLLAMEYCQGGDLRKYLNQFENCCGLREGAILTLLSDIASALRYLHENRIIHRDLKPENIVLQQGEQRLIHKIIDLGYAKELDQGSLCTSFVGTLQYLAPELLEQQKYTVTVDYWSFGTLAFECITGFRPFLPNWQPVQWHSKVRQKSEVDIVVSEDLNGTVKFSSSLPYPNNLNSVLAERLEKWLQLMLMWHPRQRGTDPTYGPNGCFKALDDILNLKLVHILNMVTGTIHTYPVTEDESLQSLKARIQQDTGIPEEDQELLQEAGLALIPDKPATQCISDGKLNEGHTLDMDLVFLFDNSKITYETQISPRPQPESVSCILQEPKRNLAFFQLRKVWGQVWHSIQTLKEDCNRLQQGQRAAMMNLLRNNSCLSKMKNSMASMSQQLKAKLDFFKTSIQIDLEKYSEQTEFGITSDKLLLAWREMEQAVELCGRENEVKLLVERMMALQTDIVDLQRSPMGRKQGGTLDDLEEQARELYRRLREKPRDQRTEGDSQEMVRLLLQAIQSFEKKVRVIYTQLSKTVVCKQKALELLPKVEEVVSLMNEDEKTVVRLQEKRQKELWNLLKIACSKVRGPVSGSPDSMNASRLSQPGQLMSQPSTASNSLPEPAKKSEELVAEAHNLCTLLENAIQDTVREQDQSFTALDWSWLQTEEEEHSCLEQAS

[5] = target: T1, RAC-alpha serine/threonine-protein kinase; assay: Inhibition of Akt1 in human OVCAR8 cells assessed as effect on total GSK3beta level at 1 uM by Western blotting analysis; format: cell-based; conditions: OVCAR-8
Summary of the method: (§2)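 OVCAR-8 cells treated, washed with ice-cold PBS, lysed in buffer with NaF, β-glycerophosphate and PMSF. Lysate cleared at 13,000 rpm for 30 min at 4 °C, protein measured by Bradford. 40–80 of lysate protein run on SDS-PAGE and transferred to nitrocellulose. Blots probed with primary antibodies, then HRP secondaries, detected by ECL.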

[6] = target: Tyrosine-protein kinase JAK2 (Homo sapiens) (UniProt O60674); assay: Inhibition of JAK2 (unknown origin) at 0.8 ug/ml
[7] = target: T1, RAC-alpha serine/threonine-protein kinase; assay: Inhibition of Akt1-mediated phosphorylation at Ser473 in human OVCAR8 cells at 1 uM by Western blotting analysis; format: cell-based; conditions: OVCAR-8; summary of the method: as §2
[8] = target: Tyrosine-protein kinase SYK (Homo sapiens) (UniProt P43405); assay: Inhibition of SYK (unknown origin) at 0.8 ug/ml
[9] = target: Glycogen synthase kinase-3 beta (Homo sapiens) (UniProt P49841); assay: Inhibition of GSK3beta (unknown origin) at 0.8 ug/ml
[10] = target: T1, RAC-alpha serine/threonine-protein kinase; assay: Inhibition of Akt1 in human OVCAR8 cells assessed as GSK3beta phosphorylation at 1 uM by Western blotting analysis; format: cell-based; conditions: OVCAR-8; summary of the method: as §2
[11] = target: T3, Aurora kinase A (Homo sapiens) (UniProt O14965); assay: Inhibition of Aurora A (unknown origin) at 0.8 ug/ml
T3 sequence (whole entry): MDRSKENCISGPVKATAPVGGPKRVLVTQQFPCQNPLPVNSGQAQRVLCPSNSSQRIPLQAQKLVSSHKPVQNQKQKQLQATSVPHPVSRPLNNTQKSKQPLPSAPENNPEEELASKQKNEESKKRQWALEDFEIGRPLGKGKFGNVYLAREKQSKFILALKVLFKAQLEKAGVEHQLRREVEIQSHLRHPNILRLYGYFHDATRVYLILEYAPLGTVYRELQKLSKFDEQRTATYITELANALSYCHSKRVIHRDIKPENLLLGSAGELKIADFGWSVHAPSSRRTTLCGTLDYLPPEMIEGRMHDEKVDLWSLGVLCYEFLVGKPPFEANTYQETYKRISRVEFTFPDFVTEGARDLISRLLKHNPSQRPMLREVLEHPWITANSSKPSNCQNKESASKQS

OVCAR-8 [12] = assay: Induction of apoptosis in human OVCAR8 cells assessed as accumulation at sub-G1 phase at 20 uM after 48 hrs by annexin V-FITC/propidium iodide staining-based FACS flow cytometric analysis (reference value: 1.2%); format: functional
Summary of the method: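 OVCAR-8 cells (5 × 10⁴ cells/ml, 5 ml) grown in 25 cm² flasks, treated with vehicle or compound for 48 h. Cells harvested, washed twice with ice-cold PBS, stained with annexin V-FITC/propidium iodide, analysed by flow cytometry.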

[13] = target: T4, Serine/threonine-protein kinase B-raf (Homo sapiens, UniProt P15056); assay: Inhibition of BRAF1 (unknown origin)
[14] = target: T4, Serine/threonine-protein kinase B-raf
[15] = Inhibition of Drak (unknown origin); design: species or system Homo sapiens

T1 sequence (P31749 whole entry): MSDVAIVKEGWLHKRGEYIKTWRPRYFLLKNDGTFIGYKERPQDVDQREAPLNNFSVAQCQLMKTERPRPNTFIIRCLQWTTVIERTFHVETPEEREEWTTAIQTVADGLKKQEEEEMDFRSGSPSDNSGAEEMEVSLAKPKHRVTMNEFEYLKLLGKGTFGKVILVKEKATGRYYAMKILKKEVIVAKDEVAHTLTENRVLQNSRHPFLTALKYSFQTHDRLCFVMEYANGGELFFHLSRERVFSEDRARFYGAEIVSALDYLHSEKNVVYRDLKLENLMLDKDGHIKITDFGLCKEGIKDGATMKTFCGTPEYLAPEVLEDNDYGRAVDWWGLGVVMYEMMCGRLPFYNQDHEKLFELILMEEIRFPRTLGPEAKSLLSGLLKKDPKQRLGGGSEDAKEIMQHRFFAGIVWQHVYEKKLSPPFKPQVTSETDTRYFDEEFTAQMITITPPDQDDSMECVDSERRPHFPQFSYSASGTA
T4 sequence (P15056 whole entry): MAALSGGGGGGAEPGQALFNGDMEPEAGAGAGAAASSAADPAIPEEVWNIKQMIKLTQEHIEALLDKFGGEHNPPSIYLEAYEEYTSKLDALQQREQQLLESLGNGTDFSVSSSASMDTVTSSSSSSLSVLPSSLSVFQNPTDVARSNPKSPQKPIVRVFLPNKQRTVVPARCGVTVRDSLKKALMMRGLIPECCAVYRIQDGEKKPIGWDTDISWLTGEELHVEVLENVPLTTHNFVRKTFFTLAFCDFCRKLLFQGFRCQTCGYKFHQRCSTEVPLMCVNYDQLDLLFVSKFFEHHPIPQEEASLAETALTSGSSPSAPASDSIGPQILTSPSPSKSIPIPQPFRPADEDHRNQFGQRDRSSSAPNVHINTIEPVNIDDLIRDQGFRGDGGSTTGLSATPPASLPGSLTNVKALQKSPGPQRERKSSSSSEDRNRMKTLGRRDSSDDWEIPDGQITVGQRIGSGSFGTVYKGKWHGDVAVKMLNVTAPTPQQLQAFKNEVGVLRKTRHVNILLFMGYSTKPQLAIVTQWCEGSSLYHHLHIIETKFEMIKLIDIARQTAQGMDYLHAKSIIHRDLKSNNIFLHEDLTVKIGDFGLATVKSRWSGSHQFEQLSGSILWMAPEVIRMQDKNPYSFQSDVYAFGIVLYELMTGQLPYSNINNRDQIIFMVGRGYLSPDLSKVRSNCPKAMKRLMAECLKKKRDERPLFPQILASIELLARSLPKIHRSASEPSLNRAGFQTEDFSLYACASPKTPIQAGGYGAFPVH
Tyrosine-protein kinase JAK2 (Homo sapiens), sequence (O60674 whole entry): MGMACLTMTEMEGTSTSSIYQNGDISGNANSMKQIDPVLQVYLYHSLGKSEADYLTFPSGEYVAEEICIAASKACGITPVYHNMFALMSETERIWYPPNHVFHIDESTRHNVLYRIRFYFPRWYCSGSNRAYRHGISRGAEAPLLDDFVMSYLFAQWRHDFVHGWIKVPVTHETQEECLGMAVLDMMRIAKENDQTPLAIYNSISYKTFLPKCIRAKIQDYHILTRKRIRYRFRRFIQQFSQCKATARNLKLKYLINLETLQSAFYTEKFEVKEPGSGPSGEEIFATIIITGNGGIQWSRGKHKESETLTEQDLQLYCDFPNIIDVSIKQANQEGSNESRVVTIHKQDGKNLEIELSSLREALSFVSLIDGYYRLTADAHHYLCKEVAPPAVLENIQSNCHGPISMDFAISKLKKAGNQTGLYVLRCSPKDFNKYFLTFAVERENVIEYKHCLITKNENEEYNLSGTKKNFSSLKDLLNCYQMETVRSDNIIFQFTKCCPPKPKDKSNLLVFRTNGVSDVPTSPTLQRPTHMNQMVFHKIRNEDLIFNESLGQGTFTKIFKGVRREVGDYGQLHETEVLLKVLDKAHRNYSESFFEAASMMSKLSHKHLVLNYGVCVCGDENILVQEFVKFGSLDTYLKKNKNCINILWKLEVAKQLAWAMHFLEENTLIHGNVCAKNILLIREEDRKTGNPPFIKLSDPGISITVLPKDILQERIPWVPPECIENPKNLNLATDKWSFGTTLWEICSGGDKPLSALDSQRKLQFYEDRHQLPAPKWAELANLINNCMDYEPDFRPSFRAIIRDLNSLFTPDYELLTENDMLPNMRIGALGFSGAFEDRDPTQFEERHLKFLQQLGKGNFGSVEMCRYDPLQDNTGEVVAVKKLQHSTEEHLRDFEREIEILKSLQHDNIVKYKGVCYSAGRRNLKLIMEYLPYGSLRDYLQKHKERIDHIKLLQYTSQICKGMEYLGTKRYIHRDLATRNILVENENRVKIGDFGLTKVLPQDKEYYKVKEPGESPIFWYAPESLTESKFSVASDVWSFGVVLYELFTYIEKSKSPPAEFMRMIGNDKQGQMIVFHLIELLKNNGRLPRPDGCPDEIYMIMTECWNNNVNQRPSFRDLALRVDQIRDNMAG
Glycogen synthase kinase-3 beta (Homo sapiens), sequence (P49841 whole entry, looked up): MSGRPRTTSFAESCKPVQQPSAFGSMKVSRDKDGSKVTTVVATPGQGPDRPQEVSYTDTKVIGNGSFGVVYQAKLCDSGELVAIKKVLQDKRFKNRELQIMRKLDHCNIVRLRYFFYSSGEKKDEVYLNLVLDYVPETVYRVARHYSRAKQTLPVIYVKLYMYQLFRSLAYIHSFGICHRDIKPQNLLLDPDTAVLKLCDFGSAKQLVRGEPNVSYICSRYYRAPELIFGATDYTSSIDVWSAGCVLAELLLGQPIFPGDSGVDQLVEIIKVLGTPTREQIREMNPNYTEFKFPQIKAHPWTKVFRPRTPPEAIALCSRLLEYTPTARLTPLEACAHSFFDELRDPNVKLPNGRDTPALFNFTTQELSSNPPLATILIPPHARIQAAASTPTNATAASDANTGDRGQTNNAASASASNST

IC50 [1] | IC50 (OVCAR-8 [2]) | IC50 (HL-60) | IC50 (HCT-116) | SMILES | also measured
1.32 µM | 11.9 µM | 5.3 µM | 8.3 µM | Clc1ccc(C(NCc2ccccc2)c2ccc(-c3cn[nH]c3)cc2)cc1 (stereo unspecified) | –
– | – | – | – | Clc1ccc(C(NC2CCCCC2)c2ccc(-c3cccnc3)cc2)cc1 (stereo unspecified) | inhibition [3]: 20%
0.48 µM | 7.9 µM | 7.8 µM | 15.6 µM | Clc1ccc(C(NC2CC2)c2ccc(-c3cn[nH]c3)cc2)cc1 (stereo unspecified) | –
0.74 µM | 12.5 µM | 12.1 µM | 16.2 µM | Clc1ccc(C(NCc2ccccc2)c2ccc(-c3ncnc4[nH]cnc34)cc2)cc1 (stereo unspecified) | –
0.47 µM | 30.6 µM | 11.9 µM | 13.4 µM | Clc1ccc(C(NC2CC2)c2ccc(-c3ncnc4[nH]cnc34)cc2)cc1 (stereo unspecified) | –
0.17 µM | 16.1 µM | 3.9 µM | 14.4 µM | CC(C)(C)NC(c1ccc(Cl)cc1)c1ccc(-c2ccncc2)cc1 (stereo unspecified) | –
0.82 µM | 11.1 µM | – | 10.7 µM | NCCNC(c1ccc(Cl)cc1)c1ccc(-c2cn[nH]c2)cc1 (stereo unspecified) | –
– | 10.5 µM | 11.4 µM | 15.7 µM | O=S(=O)(NCCNC/C=C/c1ccc(Br)cc1)c1cccc2cnccc12 | –
0.16 µM | 17 µM | 13.2 µM | 8.5 µM | CC(C)NC(c1ccc(Cl)cc1)c1ccc(-c2ncnc3nc[nH]c23)cc1 (stereo unspecified) | –
0.9 µM | 8.1 µM | 5.4 µM | 14.1 µM | CC(C)CNC(c1ccc(Cl)cc1)c1ccc(-c2cn[nH]c2)cc1 (stereo unspecified) | –
0.37 µM | 12.2 µM | 10.7 µM | 11.6 µM | CC(C)NC(c1ccc(Cl)cc1)c1ccc(-c2cn[nH]c2)cc1 (stereo unspecified) | –
0.65 µM | 34.7 µM | – | 27.6 µM | OCCNC(c1ccc(Cl)cc1)c1ccc(-c2cn[nH]c2)cc1 (stereo unspecified) | –
1.25 µM | 18.5 µM | 12.5 µM | 16.3 µM | Clc1ccc(C(NCc2ccccc2)c2ccc(-c3ccncc3)cc2)cc1 (stereo unspecified) | –
1.43 µM | 16.3 µM | 3.3 µM | 15.5 µM | CC(C)CNC(c1ccc(Cl)cc1)c1ccc(-c2ccncc2)cc1 (stereo unspecified) | –
0.038 µM | 8.1 µM | 5.3 µM | 8.9 µM | CC(C)(C)NC(c1ccc(Cl)cc1)c1ccc(-c2cn[nH]c2)cc1 (stereo unspecified) | inhibition (Homo sapiens): 12%; inhibition [4]: 1.8%; inhibition [5]: inactive; inhibition [6]: 19.5%; inhibition [7]: Active; inhibition [8]: 0.98%; inhibition [9]: 7.2%; inhibition [10]: Active; inhibition [11]: 28.3%; Activity (OVCAR-8 [12]): 66.8%; IC50 [13]: 0.88 µM
0.22 µM | 22.8 µM | 13.9 µM | 17.3 µM | CC(C)NC(c1ccc(Cl)cc1)c1ccc(-c2ccncc2)cc1 (stereo unspecified) | –
1.1 µM | 5.5 µM | 2.1 µM | 26.8 µM | Clc1ccc(C(NC2CCCCC2)c2ccc(-c3cn[nH]c3)cc2)cc1 (stereo unspecified) | –
0.74 µM | 9.9 µM | 5.3 µM | 7.7 µM | CC(C)CNC(c1ccc(Cl)cc1)c1ccc(-c2ncnc3nc[nH]c23)cc1 (stereo unspecified) | –
– | – | – | – | CC(C)(C)NC(c1ccc(Cl)cc1)c1ccc(-c2cccnc2)cc1 (stereo unspecified) | inhibition [3]: 19%
– | – | – | – | CC(C)CNC(c1ccc(Cl)cc1)c1ccc(-c2cccnc2)cc1 (stereo unspecified) | inhibition [3]: 10%
0.64 µM | 8.6 µM | 11 µM | 14.4 µM | Clc1ccc(C(NC2CCCCC2)c2ccc(-c3ncnc4[nH]cnc34)cc2)cc1 (stereo unspecified) | –
– | – | – | – | Clc1ccc(C(Nc2ccccc2)c2ccc(-c3cn[nH]c3)cc2)cc1 (stereo unspecified) | inhibition [3]: 29%
1.26 µM | 15.6 µM | 3.2 µM | 12.4 µM | Clc1ccc(C(NC2CCCCC2)c2ccc(-c3ccncc3)cc2)cc1 (stereo unspecified) | –
– | – | – | – | CN[C@@H]1C[C@H]2O[C@@](C)([C@@H]1OC)n1c3ccccc3c3c4c(c5c6ccccc6n2c5c31)C(=O)NC4 [STAUROSPORINE] | IC50 [14]: 0.015 µM; IC50 [15]: 0.026 µM
– | – | – | – | Clc1ccc(C(Nc2ccccc2)c2ccc(-c3ccncc3)cc2)cc1 (stereo unspecified) | inhibition [3]: 26%
